This note sets out measurements from publication PMC6930338 (Journal of autoimmunity, 2019).

Changes are numbered by the printed parent chain. Where no end group is shown, it is not given here.

One data set deals with HLA-DRB4*01:01/ *01:03 (Homo sapiens, UniProt P01903+P13762, G164S). Briefly: In vitro competitive peptide binding to purified MHC class II. The procedure, abridged:
(§1)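 Candidate MPO peptides were picked by IEDB in silico prediction and then tested in vitro. Each peptide's inhibition of binding of a high-affinity radiolabeled peptide to purified HLA-DPB1*04:01 or HLA-DRB4*01:01 class II molecules was measured.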

The target of data set [1] is T1, HLA-DPA1*01:03/ HLA-DPB1*04:02 (Homo sapiens, UniProt P04440+P20036, A65V/A84D/A85E/L207M).
T1 sequence (P20036 29-260): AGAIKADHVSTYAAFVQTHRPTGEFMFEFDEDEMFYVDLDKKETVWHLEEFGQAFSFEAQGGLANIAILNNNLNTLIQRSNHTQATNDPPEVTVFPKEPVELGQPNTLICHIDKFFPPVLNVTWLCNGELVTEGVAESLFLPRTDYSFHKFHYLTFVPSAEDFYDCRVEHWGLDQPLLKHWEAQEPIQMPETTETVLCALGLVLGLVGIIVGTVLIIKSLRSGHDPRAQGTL
T1 sequence (P04440 30-258 A65V/A84D/A85E): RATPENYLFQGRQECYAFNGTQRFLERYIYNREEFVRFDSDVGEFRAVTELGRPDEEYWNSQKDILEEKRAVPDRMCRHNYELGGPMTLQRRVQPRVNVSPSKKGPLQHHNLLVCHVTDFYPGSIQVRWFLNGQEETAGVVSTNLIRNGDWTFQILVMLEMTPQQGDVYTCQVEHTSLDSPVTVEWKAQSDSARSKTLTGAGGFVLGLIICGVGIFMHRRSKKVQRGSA
Put plainly: In vitro competitive peptide binding to purified MHC class II.

For another data set, the target named is HLA-DRB1*04:01-*04:13 (Homo sapiens, UniProt P01903+P01911, A100K/A169T/F76Y/I96L/K127E/L162R/M171V/N62H/P40V/Q125Y/R42H/S133A/S149N/S66Y/V115G/V209L/W38E). The description is as above.
For the next data set, the target named is HLA-DRB1*03:04/ *03:07 (Homo sapiens, UniProt P01903+P01911, A100K/A102G/A103R/A169T/F55Y/I96L/K41T/L162R/M171V/P40S/Q125H/Q178H/Q39Y/R42S/T106N/T262R/W38E/Y61H). The description is as above.
Data set [2] concerns the target HLA-DRB5*01:01/ *01:02/ *02:02 (Homo sapiens, UniProt P01903+Q30154). The description is as above.
Data set [3] deals with T2, HLA-DPA1*01:03/ HLA-DPB1*04:01 (Homo sapiens, UniProt P04440+P20036).
T2 sequence (P20036 29-260): T1 sequence (P20036 29-260)
T2 sequence (P04440 30-258): T1 sequence (P04440 30-258 A65V/A84D/A85E) with V36A, D55A, E56A
Put plainly: In vitro competitive peptide binding to purified MHC class II. In a few lines: as §1

Data set [4] is described as follows: Peptide solubility noted during ELISA optimization. To be noted: qualitative; follow-up testing and optimization of ELISA. The class given is physicochemical.

On to PILRGLMATPAKLNR [MPO545–559], for which the IC50 on HLA-DRB4*01:01/ *01:03 was found to be 68 nM; in data set [1], 2480 nM; on HLA-DRB1*04:01-*04:13 it was 8 nM; on HLA-DRB1*03:04/ *03:07, 32800 nM; in data set [2] it was 29 nM; in data set [3], 12000 nM.

As to RKIVGAMVQIITYRD [MPO447–461], the IC50 on HLA-DRB4*01:01/ *01:03 came out at 240 nM; in data set [1] it was 74 nM; at HLA-DRB1*04:01-*04:13, 46 nM; on HLA-DRB1*03:04/ *03:07, 13900 nM; in data set [2], 1210 nM; in data set [3] it was 98 nM. In addition, the “Solubility compared with MPO447–459” value in data set [4] was “improved solubility”.

Regarding “IKAVRIYIGDVMRQT [MPO447–461scramble, reference compound]”, the results for the IC50 (on HLA-DRB4*01:01/ *01:03; in data set [3]) were 17 nM and 38 nM, respectively.

Turning to PVAATRTAVRAADYL [MPO105–119], the IC50 at HLA-DRB4*01:01/ *01:03 came to 876 nM; in data set [1], 6170 nM; on HLA-DRB1*04:01-*04:13 it was 433 nM; on HLA-DRB1*03:04/ *03:07, 14500 nM; in data set [2] it was 321 nM; in data set [3], 7120 nM.

Turning to “GEKLYQEARKIVGAM [MPO413–427, reference compound]”, the IC50 is 9350 nM on HLA-DRB4*01:01/ *01:03; 19400 nM in data set [1]; 933 nM on HLA-DRB1*04:01-*04:13; 31100 nM on HLA-DRB1*03:04/ *03:07; 1440 nM in data set [2]; 53700 nM in data set [3].

As for PRWDGERLYQEARKIVGAMV [MPO435–454], the IC50 on HLA-DRB4*01:01/ *01:03 is 253 nM; in data set [3], 1050 nM.

In the case of MPELTSMHTLLLREH [MPO409–423], the IC50 on HLA-DRB4*01:01/ *01:03 came out at 217 nM; in data set [1], 826 nM; on HLA-DRB1*04:01-*04:13, 16 nM; at HLA-DRB1*03:04/ *03:07, 11000 nM; in data set [2] it was 81 nM; in data set [3], 409 nM.

Turning to DQERSLMFMQWGQLL [MPO245–259], the IC50 was 381 nM at HLA-DRB4*01:01/ *01:03; 910 nM in data set [1]; 4140 nM at HLA-DRB1*04:01-*04:13; 70000 nM on HLA-DRB1*03:04/ *03:07; 1180 nM in data set [2]; 1090 nM in data set [3].

Consider `CC[C@H](C)[C@H](NC(=O)[C@H](CCCNC(=N)N)NC(=O)[C@@H]1CCCN1)C(=O)N[C@@H](C)C(=O)N[C@@H](CC(N)=O)C(=O)N[C@H](C(=O)N[C@@H](Cc1ccccc1)C(=O)N[C@H](C(=O)N[C@@H](CC(N)=O)C(=O)N[C@@H](C)C(=O)N[C@@H](Cc1ccccc1)C(=O)N[C@@H](CCCNC(=N)N)C(=O)N[C@@H](Cc1ccc(O)cc1)C(=O)NCC(=O)N[C@@H](Cc1c[nH]cn1)C(=O)O)[C@@H](C)O)C(C)C` [MPO488–502], for which the IC50 at HLA-DRB4*01:01/ *01:03 is 725 nM; in data set [1] it was 1340 nM; on HLA-DRB1*04:01-*04:13 it was 2 nM; at HLA-DRB1*03:04/ *03:07 it was 2970 nM; in data set [2], 5 nM; in data set [3], 5620 nM.
